Assay results: ChEMBL document CHEMBL1148342, “Synthesis, X-ray crystal structures, stabilities, and in vitro cytotoxic activities of new heteroarylacrylonitriles” (J Med Chem, 2004)

Assays:
YAPC = test: Compound was tested for growth inhibition against human YAPC cell lines; assay type: functional, cell-based; settings: Homo sapiens, YAPC
In short: (§1)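 Cells were grown in RPMI-1640 with 2 g/L NaHCO3 and 10% FCS at 37 °C in 5% CO2, seeded at 1000 cells/well, and dosed 24 h later at five geometric dilutions for 96 h of continuous exposure. Cells were then glutaraldehyde-fixed and stained with crystal violet, with OD read at 570 nm. IC50 was taken from the dose–response data.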

5637 [1] = test: Growth inhibition against human 5637 cell lines; assay type: functional, cell-based; settings: Homo sapiens; in short: as §1
SISO [2] = test: Cytotoxic activity against human SISO cell line at 20 uM; assay type: functional
In short: (§2)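 Cells in RPMI-1640 with 10% FCS were seeded (1000 cells/well; KYSE-510 500, LCLC-103H 250), then exposed 24 h later for 96 h. Read-out was crystal violet staining of glutaraldehyde-fixed cells at OD 570 nm. Growth (%) = (OD treated − OD at drug addition)/(OD control − OD at drug addition) × 100.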

KYSE-520 cell line = test: Growth inhibition against human KYSE-520 cell lines; assay type: functional, cell-based; settings: Homo sapiens, KYSE-520; in short: as §1
SISO [3] = test: Growth inhibition against human SISO cell lines; assay type: functional, cell-based; settings: Homo sapiens, SISO; in short: as §1
RT-112 = test: Growth inhibition against human RT-112 cell lines; assay type: functional, cell-based; settings: Homo sapiens, RT-112; in short: as §1
RT-4 = test: Growth inhibition against human RT-4 cell lines; assay type: functional, cell-based; settings: Homo sapiens, RT-4; in short: as §1
DAN-G = test: Growth inhibition against human DAN-G cell lines; assay type: functional, cell-based; settings: Homo sapiens, DAN-G; in short: as §1
LCLC-103H cell line [4] = test: Growth inhibition against human LCLC-103H cell lines; assay type: functional, cell-based; settings: Homo sapiens, LCLC-103H
In short: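 LCLC-103H cells were grown in RPMI-1640 with 2 g/L NaHCO3 and 10% FCS (5% CO2, 37 °C) and plated at 250 cells/well. After 24 h, five geometric dilutions were applied continuously for 96 h. Fixation was with glutaraldehyde, followed by crystal violet staining and OD at 570 nm. IC50 came from the dose–response curves.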

MCF7 = test: Growth inhibition against human MCF-7 cell lines; assay type: functional, cell-based; settings: Homo sapiens, MCF7
In short: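 MCF-7 was cultured in RPMI-1640 with 2 g/L NaHCO3, 10% FCS, 1 mM pyruvate, MEM salts and amino acids. Plating was 1000 cells/well, then after 24 h, 96 h of continuous exposure at five geometric dilutions. Crystal violet staining of glutaraldehyde-fixed cells was read at 570 nm, and IC50 was derived from the dose–response data.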

KYSE-70 cell line [5] = test: Growth inhibition against human KYSE-70 cell lines; assay type: functional, cell-based; settings: Homo sapiens, KYSE-70; in short: as §1
KYSE-510 (human) = test: Growth inhibition against human KYSE-510 cell lines; settings: Homo sapiens, KYSE-510
TERT-RPE1 = test: Compound was tested for growth inhibition against human h-TERTRPE1 cell lines; assay type: functional, cell-based; settings: Homo sapiens, RPE-1
In short: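 The noncancerous hTERT-immortalized epithelial line h-TERT-RPE1 was grown in DMEM/F-12 with 2 g/L NaHCO3 and 10% FCS (37 °C, 5% CO2) and seeded at 1000 cells/well. Substance was added 24 h later at five geometric dilutions for 96 h continuously. The read-out was crystal violet staining after glutaraldehyde fixation, OD 570 nm, with IC50 from dose–response.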

KYSE-510 = test: Cytotoxic activity against human KYSE-510 cell line at 20 uM expressed as percent growth value; assay type: functional; in short: as §2
LCLC-103H cell line [6] = test: Cytotoxic activity against human LCLC-103H cell line at 20 uM expressed as percent growth value; assay type: functional; in short: as §2
5637 [7] = test: Cytotoxic activity against human 5637 cell line at 20 uM expressed as percent growth value; assay type: functional; in short: as §2
KYSE-70 cell line [8] = test: Cytotoxic activity against human KYSE-70 cell line at 20 uM expressed as percent growth value; assay type: functional; in short: as §2

Row | IC50 (MCF7) [nM] | SMILES | IC50 (YAPC) [nM] | IC50 5637 [1] [nM] | Activity (SISO [2]) | IC50 (KYSE-520 cell line) [nM] | IC50 (SISO [3]) [nM] | IC50 (RT-112) [nM] | IC50 (RT-4) [nM] | IC50 (DAN-G) [nM] | IC50 (LCLC-103H cell line [4]) [nM] | IC50 (KYSE-70 cell line [5]) [nM] | IC50 (KYSE-510 (human)) [nM] | IC50 (TERT-RPE1) [nM] | Activity (KYSE-510) | Activity (LCLC-103H cell line [6]) | Activity 5637 [7] | Activity (KYSE-70 cell line [8])
1 | 1620 | N#C/C(=C\c1ccc([N+](=O)[O-])o1)c1n[nH]c(-c2ccccc2)n1 | 1400 | 1220 | -7.9 | 1620 | 1200 | 1510 | 1850 | 1520 | 700 | 1170 | 1350 | 1160 | -20.9 | -8.4 |  | 
2 |  | N#C/C(=C\c1cccc([N+](=O)[O-])c1)c1n[nH]c(-c2ccccc2)n1 |  |  | 85.5 |  |  |  |  |  |  |  |  |  | 108 | 56.4 |  | 
3 | 610 | N#C/C(=C\c1ccc([N+](=O)[O-])o1)c1n[nH]c(Cc2ccccc2)n1 | 450 | 400 | -8.1 | 750 | 370 | 750 | 1370 | 490 | 290 | 400 | 620 | 420 | -20.7 | -7.3 |  | 
4 |  | CN(C)c1ccc(/C=C(\C#N)c2nc3ccccc3[nH]2)cc1 |  |  | 95 |  |  |  |  |  |  |  |  |  |  |  | 61.1 | 124.4
5 |  | N#C/C(=C\c1ccc(OC(F)(F)F)cc1)c1nc2ccccc2[nH]1 |  |  | 71.7 |  |  |  |  |  |  |  |  |  |  |  | 66 | 96.7
6 |  | COc1ccc(/C=C(\C#N)c2nc3ccccc3[nH]2)cc1 |  |  | 72.1 |  |  |  |  |  |  |  |  |  |  |  | 64.9 | 75.8
7 | 1470 | Cc1n[nH]c(/C(C#N)=C/c2ccc([N+](=O)[O-])o2)n1 | 850 | 540 | -8.7 | 860 | 270 | 1000 | 1480 | 1000 | 350 | 660 | 900 | 690 | -21.3 | -8.4 |  | 
8 | 1490 | CN(C)c1ccc(/C=C(\C#N)c2n[nH]c(Cc3ccccc3)n2)cc1 | 3480 | 1380 | 1.2 | 6260 | 3240 | 3690 | 2500 | 4110 | 1650 | 2530 | 3360 |  | -1.01 | -1.8 |  | 
9 |  | Cc1n[nH]c(/C(C#N)=C/c2cccc([N+](=O)[O-])c2)n1 |  |  | 98.1 |  |  |  |  |  |  |  |  |  | 94.1 | 68.8 |  | 
10 | 650 | N#C/C(=C\c1ccc([N+](=O)[O-])o1)c1nc2ccccc2[nH]1 | 570 | 480 | -8.2 | 620 | 330 | 690 | 990 | 690 | 410 | 450 | 750 | 600 | -21.2 | -8 |  | 
11 |  | Cc1ccc(/C=C(\C#N)c2nc3ccccc3[nH]2)s1 |  | 20000 | 64.5 |  | > 20000 |  | > 20000 | > 20000 | 2110 |  |  |  |  | 5.9 | 47.8 | 
